How the values were obtained:
[1] = Tested for inhibition of copper induced lipid peroxidation in human low density lipoproteins (LDL); format: functional
How it was run: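 LDL isolated by ultracentrifugation from pooled plasma of healthy normolipidemic human donors. Oxidation driven by copper for 3 h at 24 °C. Compounds in DMSO added just before oxidation, at 10 concentrations from 10^-7 to 10^-3 M, in duplicate. TBARS measured by the Yagi method. IC50 by linear regression; also given as an activity ratio versus probucol.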

[2] = Activity ratio versus Probucol in lipid peroxidation; format: functional
How it was run: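 LDL isolated by ultracentrifugation from pooled plasma of healthy normolipidemic human donors. Compounds were added in DMSO just before copper-induced oxidation (3 h, 24 °C). Ten concentrations from 10^-7 to 10^-3 M were tested in duplicate. Read-out was TBARS inhibition (Yagi method), and IC50 came from linear regression. Activity was expressed as a ratio versus probucol to correct for LDL batch variation.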

Endothelial cell = assay: Inhibitory concentration against 15-lipoxygenase, by inhibiting 15-HETE production by human umbilical vein endothelial cells (HUVEC) stimulated by calcium ionophore A 23187 at concentration of 10e-5 M.; format: cell-based
How it was run: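 HUVEC (isolated) preincubated 15 min at 37 °C with compound at 10^-5 M in DMSO, in triplicate; stimulated with calcium ionophore A 23187 (5 × 10^-6 M in DMSO).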

Bos taurus = organism: Bos taurus; assay: Inhibitory concentration against protection of bovine endothelial cells against cytotoxicity of oxidised LDL; format: functional; details: Endothelial cell
How it was run: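 Cells kept 48 h in the presence of oxidized LDL, washed twice with PBS. Viability read by MTT (250 µg mL^-1 in phenol red-free RPMI, 2 h, 37 °C), solubilized in DMSO, OD 540 nm, expressed as % of cells grown without oxidized LDL. Six concentrations, five assays each; IC50 by linear regression.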

Rattus norvegicus = organism: Rattus norvegicus; assay: Inhibitory concentration against KCL-induced rat thoracic contraction; format: functional
How it was run: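 Isolated rat aorta contracted with hyperpotassic solution (KCl 60 mM). Inhibition of contraction measured at eight concentrations, 10^-8 to 3 × 10^-5 M, each in duplicate, on two separate preparations. IC50 obtained from the concentration-response curve by linear regression. Flunarizine as reference.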

| IC50 [1] [µM] | IC50 (Rattus norvegicus) [µM] | Compound | Ratio [2] | inhibition (Endothelial cell) [%] | IC50 (Bos taurus) [µM] |
| --- | --- | --- | --- | --- | --- |
| 100 |  | CCCCCCCCN(C(=O)c1cc2cc(SCC)ccc2[nH]1)c1ccccc1 | 0.03 |  |  |
| 0.1 |  | Cn1c2c(c3cc(O)ccc31)CCCCC2 |  | 62 |  |
| 1 |  | COc1ccc2[nH]c3c(c2c1)CCCC3 | 3 |  |  |
| 0.6 | 1.5 | Cn1c(C(=O)N2CCN(C(c3ccc(F)cc3)c3ccc(F)cc3)CC2)cc2cc(O)ccc21 | 5 |  | 0.14 |
| 0.5 |  | Oc1ccc2[nH]c3c(c2c1)CCCCCC3 | 2 |  |  |
| 0.9 |  | COc1ccc2[nH]c(C(=O)Nc3ccccc3)cc2c1 | 2.2 |  |  |
| 1 |  | CN(C(=O)c1cc2cc(O)ccc2[nH]1)c1ccccc1 | 1 |  |  |
| 1 |  | O=C(Nc1ccccc1)c1cc2cc(O)ccc2[nH]1 | 3 |  |  |
| 1 |  | CN(C(=O)c1cc2cc(O)ccc2n1C)c1cccc(C(F)(F)F)c1 | 0.5 |  |  |
| 200 |  | COc1cccc(N(C)C(=O)c2cc3cc(OC)ccc3n2C)c1 | 0.01 |  |  |
| 90 |  | COc1ccc2c(c1)cc(C(=O)N(C)c1ccccc1)n2C | 0.02 |  |  |
| 1 |  | CCCCN(C(=O)c1cc2cc(O)ccc2n1C)c1ccccc1 | 3 |  |  |
| 5 |  | CC(C)(Sc1cc(C(C)(C)C)c(O)c(C(C)(C)C)c1)Sc1cc(C(C)(C)C)c(O)c(C(C)(C)C)c1 [PROBUCOL] |  |  |  |
| 5 |  | COc1ccc(CN2CCN(C(=O)c3cc4cc(O)ccc4[nH]3)CC2)c(OC)c1OC | 1 |  |  |
| 0.1 |  | CCCCCCN(C(=O)c1cc2cc(O)ccc2[nH]1)c1ccccc1 | 10 |  |  |
| 20 |  | CCSc1ccc2c(c1)c1c(n2C)CCCC1 | 0.1 |  |  |
| < 0.1 |  | CN(C(=O)c1cc2cc(O)ccc2n1C)c1cccc(Cl)c1 | > 20 |  |  |
| 0.2 |  | CN(C(=O)c1cc2cc(O)ccc2n1C)c1ccccc1 | 10 |  |  |
| 0.6 |  | Cn1c2c(c3cc(O)ccc31)CCCC2 | 3 |  |  |
| 0.8 |  | CN(C(=O)c1cc2cc(O)ccc2n1C)c1cccc(Br)c1 | 2.5 |  |  |
| 0.1 |  | Cn1c2c(c3cc(O)ccc31)CCCCCC2 | 10 |  |  |
| 1 |  | Cn1c(C(=O)Nc2cccc(Cl)c2)cc2cc(O)ccc21 | 0.8 |  |  |
| 0.2 |  | CCCCCCN(C(=O)c1cc2cc(O)ccc2n1C)c1ccccc1 | 5 |  |  |
| > 1000 |  | COc1ccc2[nH]c(C(=O)N(C)c3ccccc3)cc2c1 | < 0.001 |  |  |
| 10 |  | CCCCCCCCN(C(=O)c1cc2cc(O)ccc2[nH]1)c1ccccc1 | 0.3 |  |  |
| 0.8 |  | COc1cc(NC(=O)c2cc3cc(O)ccc3[nH]2)cc(OC)c1OC | 3.8 |  |  |
| 0.9 |  | Cn1c(C(=O)Nc2ccccc2)cc2cc(O)ccc21 | 0.3 |  |  |

From ChEMBL document CHEMBL1130341, “Novel indole-2-carboxamide and cycloalkeno[1,2-b]indole derivatives. Structure-activity relationships for high inhibition of human LDL peroxidation” (J Med Chem, 1997)
